We go through seven molecules from PMC9978883 (Molecular Cancer Therapeutics, 2023).

One data set has as its system DU145. As to the kind of experiment: Cell proliferation. Conditions: Homo sapiens, DU-145, 72 h, read-out: Growth inhibitory IC50, DU145. The format is cell-based.
The test system of a further data set is PC3. The experiment in a line: Cell proliferation. In kind it is cell-based. Conditions: Homo sapiens, PC-3, 72 h, read-out: Growth inhibitory IC50, PC3.
Another data set has as its system LNCaP. As to the kind of experiment: Cell proliferation. In kind it is cell-based. Particulars: Homo sapiens, 72 h, read-out: Growth inhibitory IC50, LNCaP.
The test system of a further data set is WPMY. As to the kind of experiment: Cell proliferation. The format is cell-based. Conditions: Homo sapiens, 72 h, read-out: Growth inhibitory IC50, WPMY.
For another data set, the system named is VCaP. The experiment in a line: Cell proliferation. In kind it is cell-based, human. Particulars: for IC50: Homo sapiens, VCaP, 72 h, read-out: Growth inhibitory IC50, VCaP.
In a further data set the test system is γ-H2A.X. As to the kind of experiment: γ-H2A.X Western blotting in VCaP cells. The format is cell-based, human. Background: A western blot detects proteins with antibodies after separation by electrophoresis.
The subject of a further data set is AIF mRNA. As to the kind of experiment: RT-qPCR for AIF mRNA on VCaP cells. The format is cell-based, human. Particulars: 2 or 5 μmol/L, 12 or 24 hours.
Data set [1] deals with VCaP cells. As to the kind of experiment: Cell necrosis and apoptosis, PI/Hoechst 33342 flow cytometry. In kind it is cell-based, human. On the technique in general: A flow cytometer gives signals particle by particle.
In a further data set the test system is DU145 vector. The experiment in a line: Cell proliferation on DU145 vector control cells. Particulars: Homo sapiens, DU-145, read-out: IC50, DU145 vector. In kind it is cell-based.
The next data set deals with AIF. As to the kind of experiment: AIF Western blot in VCaP cells. The format is cell-based, human.
In the next data set the target is T1, ERG (Homo sapiens, UniProt P11308).
T1 sequence (P11308 1-479): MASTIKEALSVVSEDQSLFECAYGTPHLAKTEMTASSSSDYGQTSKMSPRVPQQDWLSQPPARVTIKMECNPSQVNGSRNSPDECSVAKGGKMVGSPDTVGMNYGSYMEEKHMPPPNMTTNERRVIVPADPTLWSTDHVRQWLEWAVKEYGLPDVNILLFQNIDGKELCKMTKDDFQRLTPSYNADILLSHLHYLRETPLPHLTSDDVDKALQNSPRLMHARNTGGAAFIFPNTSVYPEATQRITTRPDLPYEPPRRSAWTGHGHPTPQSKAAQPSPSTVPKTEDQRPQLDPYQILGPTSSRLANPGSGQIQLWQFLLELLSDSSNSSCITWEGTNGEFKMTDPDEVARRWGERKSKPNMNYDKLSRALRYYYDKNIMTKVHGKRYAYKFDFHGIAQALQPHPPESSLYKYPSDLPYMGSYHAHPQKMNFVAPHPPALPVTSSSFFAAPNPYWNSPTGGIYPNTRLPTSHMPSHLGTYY
As to the kind of experiment: Surface plasmon resonance, ERG. The format is binding. Conditions: SPR. Background: In SPR one partner is held on a chip, and binding of the other changes the refractive index at the surface.

Data set [2] has as its system VCaP cells. The experiment in a line: Cell-cycle determination by flow cytometry. Particulars: 5, 10, or 20 μmol/L, 24 hours. The format is cell-based, human.
The target in data set [3] is T2, interaction between ERG and PARP1 (Homo sapiens, UniProt P11308).
T2 sequence (P11308 1-479): T1 sequence (P11308 1-479)
In kind it is cell-based. Particulars: 0.5 or 1 μmol/L, 2 hours, DU145-ERG.

A further data set has as its system VCaP xenograft tumors. The experiment in a line: VCaP xenograft in male SCID mice. In kind it is in vivo. An outline of the steps:
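Male SCID mice were implanted subcutaneously on the left abdomen with 4 × 10^6 VCaP cells. At about 100 mm3, mice were randomised, six per group. Dosing was 75 mg/kg i.p. once daily or 37.5 mg/kg by gavage twice daily; controls got solvent i.p. Plasma ALT and AST were measured by kit every 7 days. Endpoint was tumour volume >2 cm3. Data are mean ± SD, Dunnett test versus control.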

A further data set concerns the target T3, ALDH1 (Homo sapiens, UniProt P00352).
T3 sequence (P00352 1-501): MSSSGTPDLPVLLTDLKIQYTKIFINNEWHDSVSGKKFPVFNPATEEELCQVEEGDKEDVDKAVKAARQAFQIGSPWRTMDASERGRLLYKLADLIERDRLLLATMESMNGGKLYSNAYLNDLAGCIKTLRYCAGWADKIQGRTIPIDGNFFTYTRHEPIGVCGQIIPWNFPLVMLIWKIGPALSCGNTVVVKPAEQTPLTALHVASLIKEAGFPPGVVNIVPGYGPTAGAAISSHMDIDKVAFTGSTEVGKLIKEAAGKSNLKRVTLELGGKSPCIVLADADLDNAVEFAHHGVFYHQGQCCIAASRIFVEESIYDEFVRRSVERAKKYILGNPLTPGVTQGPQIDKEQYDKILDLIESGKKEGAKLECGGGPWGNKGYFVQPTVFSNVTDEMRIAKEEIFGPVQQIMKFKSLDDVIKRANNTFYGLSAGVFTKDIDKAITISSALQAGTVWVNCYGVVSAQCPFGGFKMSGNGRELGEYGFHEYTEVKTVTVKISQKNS
As to the kind of experiment: Surface plasmon resonance, ALDH1. The format is binding.

Another data set deals with cleaved PARP1. As to the kind of experiment: Western blotting for cleaved PARP1 in VCaP cells. In kind it is cell-based, human.
The target of a further data set is STAT3 (Homo sapiens, UniProt P40763). The experiment in a line: Surface plasmon resonance, STAT3. The format is binding.
Where [4] appears, read: NFZ-treated groups, every 7 days.

Sequence of STAT3 (P40763 whole entry): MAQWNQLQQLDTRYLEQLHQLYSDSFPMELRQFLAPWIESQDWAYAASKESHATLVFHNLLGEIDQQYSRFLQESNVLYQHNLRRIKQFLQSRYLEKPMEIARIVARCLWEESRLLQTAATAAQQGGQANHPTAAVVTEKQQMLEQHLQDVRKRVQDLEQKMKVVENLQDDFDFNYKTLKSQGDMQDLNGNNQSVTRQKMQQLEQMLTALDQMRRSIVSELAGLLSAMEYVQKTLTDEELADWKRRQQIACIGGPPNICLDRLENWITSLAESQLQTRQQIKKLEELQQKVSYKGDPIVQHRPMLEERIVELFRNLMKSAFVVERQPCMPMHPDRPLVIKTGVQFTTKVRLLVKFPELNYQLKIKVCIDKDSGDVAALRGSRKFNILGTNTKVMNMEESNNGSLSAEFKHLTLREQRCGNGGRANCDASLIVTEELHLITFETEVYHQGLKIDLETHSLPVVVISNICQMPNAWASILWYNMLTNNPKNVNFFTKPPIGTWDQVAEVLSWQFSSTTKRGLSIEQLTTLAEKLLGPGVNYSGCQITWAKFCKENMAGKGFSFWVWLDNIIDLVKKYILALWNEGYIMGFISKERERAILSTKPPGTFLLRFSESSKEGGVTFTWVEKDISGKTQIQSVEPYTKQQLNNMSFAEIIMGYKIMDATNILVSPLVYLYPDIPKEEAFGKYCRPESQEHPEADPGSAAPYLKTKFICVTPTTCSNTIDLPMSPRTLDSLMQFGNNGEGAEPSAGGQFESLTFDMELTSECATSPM

The IC50 is the concentration at which inhibition is half-maximal. Consider `CCN(CC)C(=S)SSC(=S)N(CC)CC` [Disulfiram], for which the IC50 with DU145 was 22.6 ± 2.93 µM; in the data set with PC3, 27 ± 2 µM; in the data set on LNCaP it was 33 ± 3.11 µM; in the data set with WPMY it was 23.3 ± 0.49 µM; with VCaP, more than 30 µM.
Regarding `CC(=O)c1cc2c(o1)C(=O)c1ccccc1C2=O` [Napabucasin], the IC50 in the data set with DU145 turned out to be 0.16 ± 0.05 µM; with PC3, 0.29 ± 0.07 µM; in the data set with LNCaP, 0.23 ± 0.08 µM; in the data set with WPMY, 0.25 ± 0.01 µM; in the data set on VCaP it was 0.23 ± 0.05 µM.
The like results for `O=C(N/N=C/c1ccc([N+](=O)[O-])o1)c1cc([N+](=O)[O-])cc([N+](=O)[O-])c1O` [Nifursol] were, in that order, more than 30 µM, more than 30 µM, more than 30 µM, more than 30 µM and more than 30 µM.
Regarding `CSCC1CN(/N=C/c2ccc([N+](=O)[O-])o2)C(=O)O1` (stereo not shown) [Nifuratel], the IC50 is 27.7 ± 1.11 µM in the data set on DU145; 3.87 ± 0.35 µM in the data set with PC3; more than 30 µM in the data set on LNCaP; 26.6 ± 0.13 µM in the data set with WPMY; 13.9 ± 1.12 µM in the data set with VCaP.
One may read the Kd as the free concentration of one partner at which half of the binding sites on the other are occupied at equilibrium, for simple one-to-one binding. A high value points to lower affinity. Regarding `O=C(N/N=C/c1ccc([N+](=O)[O-])o1)c1ccc(O)cc1` [NFZ, Nifuroxazide], in the data set on γ-H2A.X (2 or 5 μmol/L, different times, VCaP), the γ-H2A.X expression result was “increased”. Besides, in the data set with AIF mRNA, the “AIF mRNA expression” value was “increased the expression of AIF”. For the same molecule, the “Dead cells along the PI axis (Q1 and Q2)” value in the data set on VCaP cells [1] (5, 10, or 20 μmol/L, VCaP) is reported as “significantly higher than that in the DMSO group”. Also, the IC50 came to 7.68 ± 0.211 µM in the data set on DU145 vector; 5.12 ± 0.63 µM with DU145; 3.62 ± 0.51 µM in the data set with PC3; 13.4 ± 2.66 µM with LNCaP; 4.53 ± 0.12 µM in the data set with WPMY; 2.65 ± 0.08 µM in the data set on VCaP. In the data set with AIF (2 or 5 μmol/L, within 30 minutes, VCaP), the AIF protein result is reported as “rapidly released AIF”. Also, the “Binding pattern with ERG” value at ERG is “fast binding and fast dissociation”. In addition, the “Proportion of cells in the G1–G0 phase” value with VCaP cells [2] is “increased with the increasing NFZ concentrations”. Also, the “Amount of PARP1 bound to ERG” value in [3] is reported as “reduced the amount of PARP1 bound to ERG”. In addition, in the data set on VCaP xenograft tumors (setting [4]), the “Plasma ALT” value is reported as “fluctuated within a normal range”. The “Plasma AST” value with VCaP xenograft tumors (setting [4]) is “fluctuated within a normal range”. The “Weight loss of mice” value in the data set on VCaP xenograft tumors (NFZ-treated versus vehicle) is “significantly less than that of mice treated with vehicle”. Further, the Toxicity by observation entry in the data set on VCaP xenograft tumors (gavage or i.p.) was “did not show obvious toxicity”. Also, the Kd came out at 22.2 µM on ALDH1 and 22.8 µM at STAT3. Further, at ALDH1 (SPR), the “Binding pattern with ALDH1” value is given as “fast binding/fast dissociation”. Also, the “Reduction of NFZ inhibition on DU145-ERG by addition of olaparib” value in the data set on DU145-ERG (10 μmol/L OLP) is listed as “at least 10 fold”. Further, the “Difference in IC50 between DU145-ERG and DU145 vector” value with DU145-ERG (p < 0.0001) is “at least sevenfold”. For the same molecule, the PARP1 cleavage result in the data set on cleaved PARP1 (2 or 5 μmol/L, VCaP) was “increased PARP1 cleavage”. At STAT3 (SPR), the “Binding pattern with STAT3” value was “fast binding/fast dissociation”.
`O=C(c1cc(Cc2n[nH]c(=O)c3ccccc23)ccc1F)N1CCN(C(=O)C2CC2)CC1` [Olaparib, olaparib]: in the data set on γ-H2A.X (10 μmol/L OLP with NFZ), the “Effect of olaparib on NFZ-induced γ-H2A.X” value is on record as “counteracted this effect of NFZ”. Besides, the “Effect of olaparib on NFZ-induced necrotic cells (Q1 and Q2)” value in the data set with VCaP cells [1] (olaparib and NFZ combination group versus NFZ) is on record as “reduced the number of necrotic cells”. In the data set with AIF (10 μmol/L olaparib with NFZ), the “Effect of olaparib on NFZ-induced AIF release” value is given as “reduced”. In addition, the “Effect of olaparib on NFZ-mediated growth inhibition” value with VCaP (5 μmol/L NFZ with 20 μmol/L olaparib) was “completely abrogated the inhibitory effects of NFZ”; in the data set with VCaP (5 μmol/L NFZ with 0.5, 1.0, or 20 μmol/L OLP), “blocked NFZ-mediated growth inhibition”. Besides, in the data set on cleaved PARP1 (10 μmol/L OLP with NFZ), the “Effect of olaparib on NFZ-induced PARP1 cleavage” value is recorded as “not altered”.
On to `CC1CS(=O)(=O)CCN1/N=C/c1ccc([N+](=O)[O-])o1` (stereo not shown) [Nifurtimox], for which the IC50 in the data set with DU145, in the data set on PC3, in the data set on LNCaP, with WPMY and in the data set on VCaP was more than 30 µM each time.
